# Screening data deposited in PubChem BioAssay by The Scripps Research Institute Molecular Screening Center.
# rCAG binder = r(CAG) repeat RNA binding; inhibition, % at 3 µM; TO-PRO-1 dye displacement fluorescence; hit rate 1.3% among 370,000;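 active = inhibition above the plate cutoff, the mean of all test compounds on that plate plus 3 SD, cut at about 35% in these data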;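 note: 0% = DMSO alone and 100% = 100 µM mitoxantrone as full dye displacement; higher means more dye released from RNA so lower well fluorescence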
# ABHD4 inh = ABHD4 (mouse) inhibition, primary FP screen; inhibition, % at 8.92 µM; Q8VD66; purified mABHD4, FP-Rh probe fluorescence polarization; hit rate 0.54% among 370,000;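 active = inhibition exceeding the mean over every tested compound plus 3 SD, cut at about 30% in these data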;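 note: 0% = plate median of compound wells and 100% = S159A mutant with DMSO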
#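 Doses – 8.92 µM, single dose · Material – wild-type mouse ABHD4 protein · Replication – single well per compound (singlicate) · Measure – percent inhibition of probe binding, normalized to plate controls · Schedule – 45 min compound pre-incubation plus 60 min probe step, 25 °C · Detection – fluorescence polarization with parallel and perpendicular emission, 525/598 nm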
# HTRA1 inh = blocks human HTRA1 serine peptidase; Q92743; recombinant HTRA1, FP-rhodamine activity-based probe, fluorescence polarization; inhibition, % at 5.96 µM; hit rate 0.5% among 340,000; AID 504803; in the data active = inhibition above about 36%;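 note: 0% = enzyme with DMSO and 100% = wells lacking enzyme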
# Target sequence (Q92743 whole entry, looked up): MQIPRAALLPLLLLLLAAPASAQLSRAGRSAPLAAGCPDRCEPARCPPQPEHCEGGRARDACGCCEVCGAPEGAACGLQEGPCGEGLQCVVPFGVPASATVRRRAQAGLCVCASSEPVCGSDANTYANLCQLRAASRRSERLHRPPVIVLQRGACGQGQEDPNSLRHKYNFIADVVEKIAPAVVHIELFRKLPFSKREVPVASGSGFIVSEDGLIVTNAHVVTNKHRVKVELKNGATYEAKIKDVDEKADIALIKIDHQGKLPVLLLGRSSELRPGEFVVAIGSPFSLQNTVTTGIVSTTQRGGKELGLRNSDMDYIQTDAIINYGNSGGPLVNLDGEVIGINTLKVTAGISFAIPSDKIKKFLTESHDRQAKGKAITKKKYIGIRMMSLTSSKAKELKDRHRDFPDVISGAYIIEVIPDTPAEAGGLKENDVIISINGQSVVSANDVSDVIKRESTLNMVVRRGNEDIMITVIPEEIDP
# PRMT1 inh = PRMT1 (human) inhibition, primary screen; recombinant PRMT1, activity-based probe fluorescence polarization; inhibition, % at 2.79 µM; hit rate 1.3% among 370,000; AID 652257;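 active = inhibition above about 21% made by adding two undisclosed values, limit read from the data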
# DAGLB inh = blocks human DAGLB lipase activity; HEK293T DAGLB membrane lysate, EnzChek fluorogenic substrate; AID 504411; Q8NCG7; hit rate 0.059% among 340,000; inhibition, % at 5.17 µM; in the data active = inhibition above about 34%;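 note: 0% = enzyme with vehicle and 100% = wells lacking enzyme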
# LEDGF integ inh = blocks HIV-1 LEDGF/p75-dependent DNA integration; inhibition, % at 3.7 µM; TR-FRET IN-LEDGF/p75 DNA integration, Eu/Cy5; hit rate 0.64% among 370,000;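 active = inhibition above the screen-wide mean plus 3 SD, cut at about 13% in these data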;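 note: signal is the Cy5 over europium emission ratio at 671 and 618 nm; 0% = plate median of compound wells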
# PRMT1 inh conf = PRMT1 (human) inhibition, FP confirmation. recombinant His-PRMT1, activity-based probe fluorescence polarization. hit rate 42% among 3,300. inhibition, % at 2.79 µM. shares compounds with PRMT1 inh;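 active = mean inhibition across replicates above the hit cutoff derived for the earlier primary screen, cut at about 22% in these data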
# Starred values were filed as active, the others as inactive; x = not tested or not shown. Rows were chosen to be rich in hits. Some 3.2% of all compounds tested hit in one or more screens of this group.
SMILES,rCAG binder,ABHD4 inh,HTRA1 inh,PRMT1 inh,DAGLB inh,LEDGF integ inh,PRMT1 inh conf
COc1cc(-c2nnc3sc(-c4ccncc4)nn23)cc(OC)c1OC,2.5,0.0,0.4,9.8,-2.0,5.5,x
Cc1cc(NC(=O)CSc2nc3sc4c(c3c(=O)n2C)CCCC4)no1,-0.4,3.0,2.3,-0.8,-1.0,-3.2,x
CCCCn1c(N)c(N(CCC(C)C)C(=O)c2cc(Cl)nc3ccccc23)c(=O)[nH]c1=O,4.7,-1.1,1.4,-3.9,-4.7,2.2,x
COc1sc(SC)cc1/C=N/NC(=O)c1ccncc1,2.3,-12.0,-2.8,38.4*,1.1,-4.8,-0.9
Cc1ccc(S(=O)(=O)c2cc(Nc3ccccc3)ccc2O)cc1,14.7,19.3,15.9,10.0,-0.2,-2.6,x
C1CSC2(N1)C1CC3CC(C1)CC2C3 (configuration not stated),1.4,-5.1,1.8,50.5*,0.7,-2.1,34.6*
COc1ccc(OCc2nc(-c3ccc(F)c(F)c3)cs2)cc1,-1.4,-3.0,-3.9,-3.2,-14.3,0.0,x
COc1ccc(N2C(=O)CS(=O)C(c3ccccc3)C2=O)cc1 (configuration not stated),8.7,-4.7,-0.8,95.0*,-1.7,3.0,97.2*
N#CC1=C(N)NC(=S)C(C(N)=O)C1c1ccccc1F (configuration not stated),0.9,0.9,3.4,63.9*,-1.7,2.1,34.0*
CC1(C(=O)NS(=O)(=O)c2ccccc2)CCN1C(=O)COc1ccc(Cl)cc1 (configuration not stated),5.9,1.6,x,-2.2,x,-1.6,x
CC(C)(C)Sc1ccc(N)nc1,3.2,-6.0,-1.2,36.3*,2.6,0.1,1.9
NNc1nc(C(F)(F)F)nc2ccccc12,3.0,5.3,-2.6,-0.5,-0.2,-1.3,x
c1ccc(OCCCn2ccnc2)cc1,-2.5,2.7,-2.0,0.8,1.0,1.5,x
Cc1c(-n2c(O)c(C3=c4ccccc4=NC3=O)sc2=S)c(=O)n(-c2ccccc2)n1C,0.5,7.5,6.9,-0.6,-0.1,-0.6,x
CC(=O)NC(c1ccc(F)c(F)c1)c1nc(-c2cnc3ccccc3c2)cs1 (configuration not stated),3.1,-5.8,x,31.8*,x,-1.5,3.3
COC(=O)C1=C(C)N(Cc2ccccc2C(F)(F)F)C(=NCc2ccc(OC)cc2)NC1c1ccccc1 (configuration not stated),7.1,13.5,x,0.7,x,-2.0,x
CCN1C(=O)CC(N2CCC(C(=O)OC)CC2)C1=O (configuration not stated),0.7,2.4,6.0,-2.0,0.0,1.7,x
N#CC1=C2SCN(Cc3ccco3)CN2C(=O)CC1c1c(F)cccc1Cl (configuration not stated),21.7,6.1,-8.9,52.2*,3.0,7.4,7.7
Nc1nc(SCC(=O)c2cc3ccccc3o2)n[nH]1,17.5,-1.6,-2.2,71.5*,3.9,3.7,12.9
Cc1ccc(C(=O)CCS(=O)(=O)c2ccc(F)cc2)cc1,-5.5,-3.4,-1.3,28.8*,2.0,-1.4,26.5*
CCOC(=O)CN1C(=O)C(=O)N(Cc2c(F)cccc2Cl)C1=O,-0.2,-6.0,-3.2,5.5,-0.8,-3.1,x
NC(=O)c1ccc(NC(=O)CCC(=O)N2CCN(S(=O)(=O)c3ccc(Cl)cc3)CC2)cc1,-2.4,-2.9,3.2,-1.9,1.7,-1.2,x
COc1ccc(N=Nc2nc3ccc(Br)cc3n2C)cc1,-283.3,5.7,12.5,132.5*,-23.0,7.2,6.8
Cc1nnc(NC(=O)CSc2nnc(CNC(=O)c3ccccc3)n2-c2ccccc2)s1,1.5,0.0,4.4,-4.7,1.9,-1.1,x
CCOc1ccc(C(=O)NCC2OCCc3ccccc32)cc1 (configuration not stated),-6.4,-13.2,4.1,1.9,0.7,-2.2,x
Cc1cc(C)c(NC(=O)COc2cccnc2[N+](=O)[O-])c(C)c1,-1.1,5.3,5.1,6.4,-0.8,-8.2,x
NC(=O)SCC(=O)Nc1cccc(Cl)c1,5.2,-4.9,-6.9,73.2*,-16.8,2.1,100.7*
COc1ccc(C=Nn2c(-c3ccc(F)cc3)n[nH]c2=S)c(OC)c1OC,25.0,-2.3,x,30.4*,x,-3.4,6.3
